Active and inactive are the calls of the source. The calls are words filed in the database; no cut-off is given here.
Columns and labels:
Adenosine receptor A2a [1] = target: Adenosine receptor A2a (Rattus norvegicus, UniProt P30543); experiment: Displacement of [3H]MSX-2 from adenosine A2A receptor in rat brain striatal membrane; format: cell membranes
Adenosine receptor A1 [2] = target: T1, Adenosine receptor A1 (Rattus norvegicus, UniProt P25099); experiment: Displacement of [3H]CCPA from adenosine A1 receptor in rat brain cortical membrane; format: cell membranes
T1 sequence (P25099 whole entry): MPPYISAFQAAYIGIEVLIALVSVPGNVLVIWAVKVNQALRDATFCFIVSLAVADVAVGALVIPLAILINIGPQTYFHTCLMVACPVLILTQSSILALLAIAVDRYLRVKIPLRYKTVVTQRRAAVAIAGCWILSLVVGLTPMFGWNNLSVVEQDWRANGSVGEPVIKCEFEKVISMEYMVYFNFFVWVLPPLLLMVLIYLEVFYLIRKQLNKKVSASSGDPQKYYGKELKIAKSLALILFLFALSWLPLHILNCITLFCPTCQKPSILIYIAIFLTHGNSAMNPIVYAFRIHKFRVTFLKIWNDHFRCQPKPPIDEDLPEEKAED

Mus musculus [3] = experiment: Anticonvulsant activity in F1 albino mouse assessed as protection against subcutaneous pentylenetetrazole-induced seizures at 300 mg/kg, ip after 4 hrs; format: functional, organism-based; design: dose 300 mg/kg
Procedure, shortened: (§1)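 Male albino F-1 mice (18–25 g), groups of 1–5 (rotorod 2–8). Compound given ip as a suspension in 0.5% methylcellulose at 30, 100 and 300 mg/kg. Seizures by maximal electroshock or subcutaneous pentylenetetrazole; neurotoxicity by rotorod. Read at 0.5 and 4 h, with some at 0.25, 1 and 2 h. Value is the minimum active dose, with protected (or toxic)/tested animals.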

[4] = target: T2, Adenosine receptor A1 (Rattus norvegicus) (UniProt P25099); experiment: Displacement of [3H]CCPA from adenosine A1 receptor in rat brain cortical membrane at 25 uM; format: cell membranes
T2 sequence (whole entry): T1 sequence (P25099 whole entry)

Mus musculus [5] = experiment: Neurotoxicity in F1 albino mouse assessed as minimal motor impairment at 300 mg/kg, ip after 0.5 hrs by rotorod test; format: toxicity, organism-based; design: dose 300 mg/kg, route intraperitoneal; conditions: in vivo; procedure, shortened: as §1
Rattus norvegicus = organism: Rattus norvegicus; experiment: Selectivity ratio of Ki for adenosine A1 receptor in rat brain cortical membrane to Ki for adenosine A2A receptor in rat brain striatal membrane; format: cell membranes
Procedure, shortened: (§2)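 Ki ratios from radioligand competition binding. Rat A1 used brain cortical membranes and rat A2A used brain striatal membranes. Human A1 and A2A used membranes of CHO cells expressing the receptors. A1 radioligand [³H]CCPA; A2A radioligand [³H]MSX-2. Potent compounds were tested at 6–7 concentrations spanning 3 orders of magnitude.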

[6] = target: T3, Adenosine receptor A3 (Homo sapiens) (UniProt P0DMS8); experiment: Displacement of [3H]PSB-11 from human recombinant adenosine A3 receptor expressed in CHO cells at 10 uM; format: cell-based
T3 sequence (whole entry): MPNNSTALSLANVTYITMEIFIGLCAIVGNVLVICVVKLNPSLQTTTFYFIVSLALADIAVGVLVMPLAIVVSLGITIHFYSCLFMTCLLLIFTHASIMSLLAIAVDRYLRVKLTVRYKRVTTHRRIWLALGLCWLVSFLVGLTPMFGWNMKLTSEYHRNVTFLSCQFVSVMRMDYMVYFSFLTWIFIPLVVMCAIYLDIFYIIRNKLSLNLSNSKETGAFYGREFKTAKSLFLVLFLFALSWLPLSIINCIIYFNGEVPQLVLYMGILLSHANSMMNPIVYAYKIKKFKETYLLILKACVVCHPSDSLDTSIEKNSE
Procedure, shortened: (§3)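 CHO cell membranes expressing the human receptor. Radioligands: A1 [3H]CCPA; A2B [3H]ZM241385 or [3H]PSB-603; A3 [3H]PSB-11. […] Potent compounds run at 6–7 concentrations spanning 3 orders of magnitude; Ki ± SEM.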

Mus musculus [7] = experiment: Anticonvulsant activity in F1 albino mouse assessed as protection against maximal electroshock-induced seizures at 300 mg/kg, ip after 1 hr; format: functional, organism-based; design: dose 300 mg/kg; procedure, shortened: as §1
Mus musculus [8] = experiment: Anticonvulsant activity in F1 albino mouse assessed as protection against maximal electroshock-induced seizures at 300 mg/kg, ip after 0.25 hrs; format: functional, organism-based; design: dose 300 mg/kg; procedure, shortened: as §1
Adenosine receptor A2a [9] = target: Adenosine receptor A2a (Homo sapiens, UniProt P29274); experiment: Displacement of [3H]MSX-2 from human recombinant adenosine A2A receptor expressed in CHO cells; format: cell-based
CHO = experiment: Selectivity ratio of Ki for human recombinant adenosine A2A receptor expressed in CHO cells to Ki for adenosine A2A receptor in rat brain striatal membrane; format: cell-based; procedure, shortened: as §2
Mus musculus [10] = experiment: Neurotoxicity in F1 albino mouse assessed as minimal motor impairment at 300 mg/kg, ip after 0.25 hrs by rotorod test; format: toxicity, organism-based; design: dose 300 mg/kg, route intraperitoneal; conditions: in vivo; procedure, shortened: as §1
Adenosine receptor A1 [11] = target: T4, Adenosine receptor A1 (Homo sapiens, UniProt P30542); experiment: Displacement of [3H]CCPA from human recombinant adenosine A1 receptor expressed in CHO cells; format: cell-based
T4 sequence (P30542 whole entry): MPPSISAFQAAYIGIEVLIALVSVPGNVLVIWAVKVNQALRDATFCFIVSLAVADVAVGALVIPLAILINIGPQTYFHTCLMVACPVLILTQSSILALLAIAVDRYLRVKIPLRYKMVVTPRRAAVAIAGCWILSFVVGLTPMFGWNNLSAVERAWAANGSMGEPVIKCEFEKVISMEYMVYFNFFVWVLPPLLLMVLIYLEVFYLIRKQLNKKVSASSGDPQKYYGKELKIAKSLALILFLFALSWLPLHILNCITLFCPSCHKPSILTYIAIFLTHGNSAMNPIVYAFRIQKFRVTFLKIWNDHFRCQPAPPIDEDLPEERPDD

Mus musculus [12] = experiment: Anticonvulsant activity in F1 albino mouse assessed as protection against subcutaneous pentylenetetrazole-induced seizures at 300 mg/kg, ip after 1 hr; format: functional, organism-based; design: dose 300 mg/kg; procedure, shortened: as §1
Adenosine receptor A2b [13] = target: T5, Adenosine receptor A2b (Homo sapiens, UniProt P29275); experiment: Displacement of [3H]PSB-603 from human recombinant adenosine A2B receptor expressed in CHO cells; format: cell-based; procedure, shortened: as §3
T5 sequence (P29275 whole entry): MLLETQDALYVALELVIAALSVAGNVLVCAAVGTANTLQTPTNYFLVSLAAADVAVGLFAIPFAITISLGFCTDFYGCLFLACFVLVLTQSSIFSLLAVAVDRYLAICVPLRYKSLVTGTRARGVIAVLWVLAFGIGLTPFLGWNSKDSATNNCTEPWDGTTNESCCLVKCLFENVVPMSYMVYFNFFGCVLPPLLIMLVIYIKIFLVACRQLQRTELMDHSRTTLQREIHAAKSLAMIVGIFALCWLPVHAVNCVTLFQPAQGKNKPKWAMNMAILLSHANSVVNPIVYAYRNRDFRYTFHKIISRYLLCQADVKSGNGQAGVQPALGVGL

Mus musculus [14] = experiment: Anticonvulsant activity in F1 albino mouse assessed as protection against subcutaneous pentylenetetrazole-induced seizures at 300 mg/kg, ip after 0.25 hrs; format: functional, organism-based; design: dose 300 mg/kg; procedure, shortened: as §1
[15] = target: T6, Adenosine receptor A1 (Homo sapiens) (UniProt P30542); experiment: Displacement of [3H]CCPA from human recombinant adenosine A1 receptor expressed in CHO cells at 10 uM; format: cell-based; procedure, shortened: as §3
T6 sequence (whole entry): T4 sequence (P30542 whole entry)

Mus musculus [16] = experiment: Neurotoxicity in F1 albino mouse assessed as minimal motor impairment at 300 mg/kg, ip after 1 hr by rotorod test; format: toxicity, organism-based; design: dose 300 mg/kg, route intraperitoneal; conditions: in vivo; procedure, shortened: as §1
Mus musculus [17] = experiment: Anticonvulsant activity in F1 albino mouse assessed as protection against maximal electroshock-induced seizures at 300 mg/kg, ip after 4 hrs; format: functional, organism-based; design: dose 300 mg/kg; procedure, shortened: as §1
Adenosine receptor A3 = target: T7, Adenosine receptor A3 (Homo sapiens, UniProt P0DMS8); experiment: Displacement of [3H]PSB-11 from human recombinant adenosine A3 receptor expressed in CHO cells; format: cell-based
T7 sequence (P0DMS8 whole entry): T3 sequence (whole entry)

Mus musculus [18] = experiment: Anticonvulsant activity in F1 albino mouse assessed as protection against subcutaneous pentylenetetrazole-induced seizures at 300 mg/kg, ip after 0.5 hrs; format: functional, organism-based; design: dose 300 mg/kg; procedure, shortened: as §1
Mus musculus [19] = experiment: Anticonvulsant activity in F1 albino mouse assessed as protection against maximal electroshock-induced seizures at 300 mg/kg, ip after 0.5 hrs; format: functional, organism-based; design: dose 300 mg/kg; procedure, shortened: as §1
[20] = target: T8, Adenosine receptor A2b (Homo sapiens) (UniProt P29275); experiment: Displacement of [3H]PSB-603 from human recombinant adenosine A2B receptor expressed in CHO cells at 10 uM; format: cell-based; procedure, shortened: as §3
T8 sequence (whole entry): T5 sequence (P29275 whole entry)

Mus musculus [21] = experiment: Neurotoxicity in F1 albino mouse assessed as minimal motor impairment at 300 mg/kg, ip after 4 hrs by rotorod test; format: toxicity, organism-based; design: dose 300 mg/kg, route intraperitoneal; conditions: in vivo; procedure, shortened: as §1
[22] = target: T8, Adenosine receptor A2b (Homo sapiens); experiment: Displacement of [3H]ZM241385 from human adenosine A2B receptor expressed in CHO cells at 10 uM; format: cell-based; procedure, shortened: as §3
Adenosine receptor A2b [23] = target: T5, Adenosine receptor A2b; experiment: Displacement of [3H]ZM241385 from human adenosine A2B receptor expressed in CHO cells; format: cell-based

Sequence of Adenosine receptor A2a (Homo sapiens, UniProt P29274) (P29274 whole entry): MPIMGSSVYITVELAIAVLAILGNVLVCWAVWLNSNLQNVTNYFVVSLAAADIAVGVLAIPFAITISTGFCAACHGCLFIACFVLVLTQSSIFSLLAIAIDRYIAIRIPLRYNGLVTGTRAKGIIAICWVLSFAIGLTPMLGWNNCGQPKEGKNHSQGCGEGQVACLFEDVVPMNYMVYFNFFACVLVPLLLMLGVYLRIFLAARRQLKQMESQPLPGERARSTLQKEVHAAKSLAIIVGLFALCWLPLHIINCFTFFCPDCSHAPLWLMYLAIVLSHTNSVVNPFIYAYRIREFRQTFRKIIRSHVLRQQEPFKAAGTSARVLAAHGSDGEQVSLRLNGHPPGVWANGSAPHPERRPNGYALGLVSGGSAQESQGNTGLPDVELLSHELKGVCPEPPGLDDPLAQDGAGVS
Sequence of Adenosine receptor A2a (Rattus norvegicus, UniProt P30543) (P30543 whole entry): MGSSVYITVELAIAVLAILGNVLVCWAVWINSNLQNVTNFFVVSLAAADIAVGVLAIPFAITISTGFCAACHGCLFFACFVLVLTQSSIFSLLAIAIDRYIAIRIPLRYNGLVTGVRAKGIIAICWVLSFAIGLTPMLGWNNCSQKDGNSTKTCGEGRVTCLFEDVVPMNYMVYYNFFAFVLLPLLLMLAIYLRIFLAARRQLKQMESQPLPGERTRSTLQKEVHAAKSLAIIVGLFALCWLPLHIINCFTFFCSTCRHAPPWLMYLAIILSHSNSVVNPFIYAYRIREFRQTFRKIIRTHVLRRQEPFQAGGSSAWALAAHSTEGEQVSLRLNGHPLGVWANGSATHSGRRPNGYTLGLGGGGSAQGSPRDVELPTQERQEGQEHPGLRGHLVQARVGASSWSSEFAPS

| Ki (Adenosine receptor A2a [1]) [µM] | Ki (Adenosine receptor A1 [2]) [µM] | inhibition [4] [%] | Ratio Ki (Rattus norvegicus) | inhibition [6] [%] | Ki (Adenosine receptor A2a [9]) [µM] | Ki (Adenosine receptor A1 [11]) [µM] | inhibition [15] [%] | Ki (Adenosine receptor A3) [µM] | Structure (SMILES) | Activity (Mus musculus [3]) | Activity (Mus musculus [5]) | Activity (Mus musculus [7]) | Activity (Mus musculus [8]) | Activity (Mus musculus [10]) | Activity (Mus musculus [12]) | Activity (Mus musculus [14]) | Activity (Mus musculus [16]) | Activity (Mus musculus [17]) | Activity (Mus musculus [18]) | Activity (Mus musculus [19]) | other results |
| --- | --- | --- | --- | --- | --- | --- | --- | --- | --- | --- | --- | --- | --- | --- | --- | --- | --- | --- | --- | --- | --- |
| 0.81 | ≥ 25 | 39 | > 31 | 12 | 1.61 | > 10 | 37 | > 10 | Cn1c(=O)c2c(nc3n2CCCN3C2CCCCC2)n(C)c1=O | inactive | Non-toxic | inactive | inactive | Non-toxic | inactive | inactive | Non-toxic | inactive | Active | inactive | Ratio Ki (CHO): 2; Ki (Adenosine receptor A2b [13]): > 10 µM; inhibition [20]: 0%; Activity (Mus musculus [21]): Non-toxic |
| 2.67 | > 10 | 4 | 4 | 6 | 1.16 | > 10 | 41 | > 10 | Cn1c(=O)c2c(nc3n2CCCN3C2CCCCCC2)n(C)c1=O | inactive | Non-toxic | inactive | inactive | Non-toxic | inactive | inactive | Non-toxic | inactive | inactive | inactive | Ki (Adenosine receptor A2b [13]): > 10 µM; inhibition [20]: 0%; Activity (Mus musculus [21]): Non-toxic |
| 4.48 | > 25 | 4 | > 6 | 0 | 3.27 | > 10 | 7 | > 10 | Cn1c(=O)c2c(nc3n2CCN3C2CCC(O)CC2)n(C)c1=O (mixture of isomers) | inactive | Non-toxic | inactive | inactive | Non-toxic | inactive | inactive | Non-toxic | inactive | inactive | inactive | inhibition [22]: 24%; Ki (Adenosine receptor A2b [23]): > 10 µM; Activity (Mus musculus [21]): Non-toxic |
| 6.2 | > 10 | 5 | > 2 | 27 | 21.9 | > 10 | 5 | > 10 | CC(=O)O[C@H]1CC[C@H](N2CCCn3c2nc2c3c(=O)n(C)c(=O)n2C)CC1 | inactive | Non-toxic | inactive | inactive | Non-toxic | inactive | inactive | Non-toxic | inactive | inactive | inactive | Ratio Ki (CHO): 3; Ki (Adenosine receptor A2b [13]): > 10 µM; inhibition [20]: 0%; Activity (Mus musculus [21]): Non-toxic |
